CAL PDZ FP-1 = inhibitors of human CAL PDZ peptide binding. AID 602252. inhibition, % at 24.9 µM. purified CAL PDZ, TMR-peptide fluorescence polarization, 1 h. actives 0.92% (n = 300,000). Q9HD26;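 active = mean inhibition of at least 30% with at least half of replicates also reaching 30%; inconclusive = no clear call, values can overlap the other calls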;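 note: 0% = DMSO neutral control and 100% = excess unlabeled competitor peptide PRC23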
CAL PDZ FP-2 = blocks peptide binding to human CAL PDZ domain. Q9HD26. purified CAL PDZ, TMR-peptide fluorescence polarization, 1 h. inhibition, % at 20 µM. actives 0.02% (n = 330,000). AID 504414;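 active = highest replicate inhibition of at least 40%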;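 note: plate controls were DMSO neutral control wells for no effect and unlabeled competitor peptide control wells for full effect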
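material = purified tagged CAL PDZ domain construct (CerCALP) | compound dosing = 20 µM, one dose | times = 1 h at RT | measured by = fluorescence polarization from S- and P-plane intensities, G-factor corrected | read-out = inhibition from polarization loss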
CDK5 inh = blocks human CDK5/p35 kinase activity | Recombinant CDK5/p35, ADP-Glo luminescence, 60 min | inhibition, % at 10 µM | actives 0.01% (n = 330,000);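 active = highest replicate inhibition of at least 50% and at least 75% of replicates reaching 50%; inconclusive = only one of the two criteria met; inactive = both criteria failed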;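 note: plate controls were DMSO neutral control for no effect and GW8510 at 10 µM for full effect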
Rtt109 Vps75 = C. albicans Rtt109 histone acetyltransferase inhibition | Q5AAJ8 | purified Rtt109/Vps75, ThioGlo CoA-SH fluorescence, 4 h | inhibition, % at 34.9 µM | actives 0.16% (n = 330,000) | AID 540336;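 active = inhibition of at least 50% in every replicate; inconclusive = best replicate reaches 50% inhibition but some replicates fall short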
Target sequence (Q5AAJ8 whole entry, looked up): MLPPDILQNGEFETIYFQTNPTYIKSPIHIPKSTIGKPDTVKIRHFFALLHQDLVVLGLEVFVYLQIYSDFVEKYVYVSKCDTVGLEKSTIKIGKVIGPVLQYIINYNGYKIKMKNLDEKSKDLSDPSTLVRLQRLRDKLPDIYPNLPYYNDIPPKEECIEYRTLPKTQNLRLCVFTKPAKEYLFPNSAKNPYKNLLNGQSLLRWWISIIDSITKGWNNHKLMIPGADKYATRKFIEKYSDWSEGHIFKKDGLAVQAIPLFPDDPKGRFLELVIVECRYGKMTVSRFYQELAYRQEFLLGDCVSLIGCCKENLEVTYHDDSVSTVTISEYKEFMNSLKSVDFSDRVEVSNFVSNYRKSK
dFosB activator = mouse delta FosB homodimer activation | P13346 | activation, % at 25 µM | purified delta FosB, TAMRA-CDK5 oligo fluorescence polarization; percent of positive-control signal above neutral wells | AID 493131 | actives 0.99% (n = 340,000);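 active = mean activation above about 17%, with every replicate also reaching it, limit read from the data, passing the limit was not always enough; inconclusive = only one of the two conditions met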
DYRK1A inh = Dyrk1A (rat) kinase inhibition; inhibition, % at 12.5 µM; ADP-Glo luminescence, NFATc1 peptide; actives 0.43% (n = 310,000); in the data active = inhibition above about 50%;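 note: plate controls were vehicle with enzyme for no effect and no enzyme for full effect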
Numbers without * were called inactive; ? = inconclusive; · = no result shown; + = active, no number. Rows were chosen to be rich in hits. Some 2.2% of all compounds tested hit in one or more screens of this group.

SMILES	CAL PDZ FP-1	CAL PDZ FP-2	CDK5 inh	Rtt109 Vps75	dFosB activator	DYRK1A inh
O=C(/C=C/c1cccc([N+](=O)[O-])c1)NCCSCc1cccc(Cl)c1	52*	0	-2	6	2	-2
COc1ccc(/C=N/NC(=O)c2ccc(CN3C(=O)c4cccc5cccc3c45)cc2)cc1O	77*	-1	-1	0	-1	0
O=C(N/N=C/c1ccc(OC(=O)c2cccc(Br)c2)cc1)c1cccnc1	0	-2	-2	2	27*	1
CC(C)CCn1c(N)c(S(=O)(=O)c2cccs2)c2nc3ccccc3nc21	-1	·	1	0	-13	-11
Cc1cc(C)cc(NC(=O)C(Sc2nnc(C)c(=O)[nH]2)c2ccccc2)c1 (stereo not given)	-1	0	1	18	-2	2
CCCOc1ccc(C(=O)CCC(=O)OCC(=O)N(C)c2c(N)n(Cc3ccccc3)c(=O)[nH]c2=O)cc1	38*	1	-1	-9	-4	-8
O=C(/C=C/c1ccc(Cl)cc1)NCc1ccncc1	-1	-2	-3	53*	-3	-14
CC(=O)Nc1ccc(S(=O)(=O)N(C)CC(=O)OCC(=O)N(C)C2CCS(=O)(=O)C2)cc1 (stereo not given)	7	-3	0	16	-11	0
CC1Cc2cc(S(=O)(=O)N3CCC(C(=O)N(C)Cc4ccco4)CC3)ccc2N1C(=O)C1CCC1 (stereo not given)	3	-3	1	50*	-6	-1
Cc1ccc(-n2ncc3c2CCCC3NC(=O)CCc2c(C)noc2C)cc1C (stereo not given)	33*	-1	-1	3	-3	1
CCN(c1ccccc1)S(=O)(=O)c1ccc(C(=O)N2CCN(c3ccccc3)CC2)cc1	85*	0	0	-6	-8	·
Cc1cccc(NC(=O)C2CCCN(C(=O)Nc3ccc(F)cc3)C2)c1 (stereo not given)	44*	-1	0	9	-5	2
CCN1C(c2ccccc2)=C(c2ccccc2)S/C1=C/C=C1\SC(=S)N(C)C1=O	36*	-2	4	12	-3	9
CCOCCc1nnc(NC(=O)CCC2CCCCC2)s1	74*	-6	0	-3	2	-3
CCCCn1c(N)c(N(C)C(=O)C2CCCC2)c(=O)[nH]c1=O	43*	0	1	3	-3	-2
NC(=S)NN=C1c2cc(OCCN3CCOCC3)ccc2-c2ccc(OCCN3CCOCC3)cc21	-3	-1	1	1	39*	-1
CC12CCC(=O)C=C1C(F)CC1C2C(O)CC2(C)C1CCC2(O)C(=O)CO (stereo not given)	-3	-2	0	18	2	·
CN(C)c1ccc(/C=C2/C[N+](C)(C)C/C(=C/c3ccc(N(C)C)cc3)C2=O)cc1	-6	0	-1	4	22*	5
COc1cc(C(=O)Nc2ccccc2-c2nnn(CC(N)=O)n2)cc(OC)c1OC	0	-4	-1	·	-11	4
CCc1ccc(N2C(=O)CC(N3CCN(Cc4ccc5c(c4)OCO5)CC3)C2=O)cc1 (stereo not given)	85*	-1	1	1	-6	0
O=C(COC(=O)C1CCN(S(=O)(=O)c2cccc3cccnc23)CC1)c1ccccc1	-1	-1	-1	5	-11	-8
COc1ccc2oc(=O)c(C(=O)Nc3ccccc3O)cc2c1	78*	18	-1	-4	7	10
Cc1cc(C)nc(NS(=O)(=O)c2ccc(N=Cc3c(C)[nH]n(-c4ccccc4)c3=O)cc2)n1	-4	-2	1	3	-7	-2
COc1ccccc1C(=O)Nc1ccc(C(=O)O)cc1	7	·	0	-18	-9	-1
Cc1cc(C)c(S(=O)(=O)c2ccccc2C(C)C)c(=O)[nH]1	-3	-1	0	-2	-11	-4
SMILES	CAL PDZ FP-1	CAL PDZ FP-2	CDK5 inh	Rtt109 Vps75	dFosB activator	DYRK1A inh
CC(=O)C[C@@H](O)CC(=O)[C@@H]1OC(=O)CCCCCCCCc2ccccc21	4	-1	1	1	1	5
CC(C)CNC(=O)CC1Nc2ccccc2NC1=O (stereo not given)	95*	·	0	-8	-7	-1
COCCOc1cc2ncnc(N3CCC(C(=O)O)CC3)c2cc1OCCOC	164*	0	0	9	2	-2
O=c1[nH]c(/C=C/c2ccc([N+](=O)[O-])cc2)c([N+](=O)[O-])c(=O)[nH]1	-2	-1	1	-3	-1	6
COn1c(SCc2ccc(C)cc2C)nc2ccccc2c1=O	48*	·	-2	-18	-6	1
CNC[C@H](Cc1ccccc1)NC[C@@H](Cc1cccc2ccccc12)NCCc1ccc(C)cc1	5	-6	1	12	30*	1
O=C1C2CCCN2C(=O)N1CCCN1CCN(c2cccc(Cl)c2)CC1 (stereo not given)	-7	0	3	-2	0	·
O=C(C(c1ccccc1)c1ccccc1)N1CCN(Cc2ccccn2)CC1	31*	-1	2	-18	-1	-1
COc1ccc(S(=O)(=O)N2CCC(C(=O)NCCC(=O)Nc3cccc(Cl)c3)CC2)cc1	41*	-2	1	-5	-15	2
C=CCOc1ccc(Oc2cc(C)nc(SC)n2)nn1	43*	·	1	-13	-11	-3
CCc1nc2ccc(C(=O)N(C)CC(=O)Nc3ccc(Cl)c(C(F)(F)F)c3)cc2nc1CC	-3	-3	-1	-2	-23	7
O=C(OCc1ccc(Br)cc1)c1ccncc1	-1	-3	1	57*	0	-5
Cc1ccccc1/C=C/c1nc2ccccc2c(=O)n1Cc1ccccc1	5	-2	-1	2	-10	2
Cc1ccc(SCC(=O)Nc2ccc3c(c2)C(=O)N(C)C3=O)cc1	179*	-2	2	2	-10	0
C[C@H](NC(=O)OCc1ccccc1)C(=O)NNC(=O)[C@H](C)NC(=O)OCc1ccccc1	-2	-1	2	-7	5	8
COc1cc(NC(=O)Cc2cccs2)c(C(=O)O)cc1OC	4	-1	0	2	-1	7
O=C(COc1ccc(F)cc1Br)N1CCN(c2ncccn2)CC1	-2	-1	-5	4	-4	1
Cc1ccc2c(c1)c(C1=NC(=S)NC1=O)c(O)n2C	30*	-1	0	4	-11	4
Cc1ccc(S(=O)(=O)N2CCN(C(=O)N(C)C)CC2)cc1	-5	67*	1	1	0	·
COc1ccc(/C=N/NC(=O)c2ccc(-c3ccccc3)cc2)cc1O	2	-3	1	-10	5	5
O=C(O)C1CC=CCC1C(=O)NC12CC3CC(CC(C3)C1)C2 (stereo not given)	67*	0	0	-6	3	-5
Cc1cccc(NC(=O)CN2C(=O)COc3ccc(Cl)cc32)c1	-2	-2	7	44	-3	-3
COc1ccc(CN(C)CC(=O)Nc2ccccc2C(=O)NC2CC2)cc1OC	·	0	1	-8	-8	-2
CCN(C(=O)c1ccc(=O)[nH]c1)c1c(N)n(Cc2ccccc2)c(=O)[nH]c1=O	·	-1	3	3	1	-2

Assay outcomes (PubChem BioAssay)
